TAAR1 antagonist – human TAAR1 antagonists, primary screen, Fluo-8 calcium fluorescence, CHO RD-HGA16 cells; Trace amine-associated receptor 1 (Homo sapiens), Q96RJ0; antagonist; inhibition, % at 3 µM; actives 1.5% (n = 360,000); AID 624466, 2012;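 active = inhibition above a per-plate cutoff, the mean inhibition of test compounds on that plate plus 3 SD, cut at about 49% in these data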;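 also: 0% = DMSO plus EC80 beta-PEA response and 100% = DMSO alone without agonist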
Target sequence (Q96RJ0 whole entry, looked up): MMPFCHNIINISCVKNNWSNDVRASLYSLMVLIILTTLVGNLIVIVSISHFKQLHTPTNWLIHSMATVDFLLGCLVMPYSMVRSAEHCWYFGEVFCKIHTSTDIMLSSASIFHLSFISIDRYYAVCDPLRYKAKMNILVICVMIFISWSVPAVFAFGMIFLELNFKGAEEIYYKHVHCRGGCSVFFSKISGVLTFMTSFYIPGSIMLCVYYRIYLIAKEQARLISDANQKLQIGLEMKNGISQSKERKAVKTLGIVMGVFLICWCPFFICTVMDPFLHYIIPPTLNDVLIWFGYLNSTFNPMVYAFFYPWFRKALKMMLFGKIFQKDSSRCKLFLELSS
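test system = CHO RD-HGA16 cells bearing hTAAR1 | replication = singlicate | controls = DMSO-only wells and EC80 β-PEA-stimulated wells | reagent = EC80 β-phenethylamine stimulus | read-out basis = percent inhibition of PEA-evoked calcium signal, max/basal emission ratio | schedule = seeding 17-24 h prior, 75-min 37 °C, 30-min RT dye loading | signal = kinetic Fluo-8 calcium fluorescence measurement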
OX1R antag-1 – antagonists of human orexin 1 receptor (OX1R) | Orexin/Hypocretin receptor type 1 (Homo sapiens), O43613 | OX1R-expressing cells, FRET antagonist read-out | inhibition, % at 6.6 µM | actives 1.8% (n = 330,000); in the data active = inhibition mostly above about 38%, no sharp cut-off; inactive = mostly below about 40%;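 also: 0% = agonist challenge alone and 100% = reference antagonist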
TAAR1 agonist – human TAAR1 agonists, primary screen, Fluo-8 calcium fluorescence, CHO RD-HGA16 cells; vehicle wells 0%, saturating PEA agonist 100%; actives 0.99% (n = 360,000); Trace amine-associated receptor 1 (Homo sapiens), Q96RJ0; activation, % at 3 µM;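 active = activation above the mean activation of all test compounds in the run plus 3 SD, cut at about 38% in these data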
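Test system: RD-HGA16 (CHO) cells co-expressing Gα16 and hTAAR1; dosing: one-point dosing at 3 µM (nominal); timing: 17-24 h seeding, 75 min 37 °C dye, 30 min RT; signal: kinetic Fluo-8 calcium fluorescence; read-out basis: % activation relative to PEA EC100 response; controls: DMSO and PEA EC100; replicates: n 1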
CHO parental Ca – ATP-evoked calcium signal inhibitors, parental CHO, primary screen, counter-screen for OX1R antagonist project, cell-based, fluorescence, Fluo-8 calcium dye; actives 0.63% (n = 330,000); parental CHO-K1, ATP-induced calcium, Fluo-8 fluorescence; inhibition, % at 5.6 µM;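 active = inhibition above that plate's mean sample inhibition plus 3 SD, cut at about 26% in these data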;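 also: 0% = ATP-challenged DMSO wells and 100% = DMSO wells without ATP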
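test system = CHO parental line | reagent = ATP stimulus | measured by = intracellular calcium via Fluo-8 no-wash fluorescent dye | control set = ATP and no-ATP DMSO wells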
OX1R antag-2 – OX1R (HCRTR1) antagonists, primary screen, fluorescence, CHO/OX1R cells, Fluo-8 calcium, orexin A; AID 434989, 2010; Fluo-8 calcium fluorescence; inhibition, % at 5 µM; actives 0.43% (n = 330,000);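 active = inhibition above its plate's threshold, mean inhibition of all tested compounds on the plate plus 3 SD, cut at about 37% in these data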;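 also: 0% = orexin A challenge wells and 100% = SB-334867-A antagonist wells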
GPR7 antagonist – GPR7 receptor antagonists, primary screen, cell-based, fluorescence, single concentration | actives 1.1% (n = 290,000) | Neuropeptides B/W receptor type 1 (Homo sapiens), P48145 | AID 1861, 2009 | inhibition, % at 4.4 µM | GPR7-expressing cells, fluorescence antagonist assay; in the data active = inhibition above about 16%, passing the limit was not always enough;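 also: cells stimulated with the agonist NPW; 0% = agonist with vehicle and 100% = vehicle without agonist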
Target sequence (P48145 whole entry, looked up): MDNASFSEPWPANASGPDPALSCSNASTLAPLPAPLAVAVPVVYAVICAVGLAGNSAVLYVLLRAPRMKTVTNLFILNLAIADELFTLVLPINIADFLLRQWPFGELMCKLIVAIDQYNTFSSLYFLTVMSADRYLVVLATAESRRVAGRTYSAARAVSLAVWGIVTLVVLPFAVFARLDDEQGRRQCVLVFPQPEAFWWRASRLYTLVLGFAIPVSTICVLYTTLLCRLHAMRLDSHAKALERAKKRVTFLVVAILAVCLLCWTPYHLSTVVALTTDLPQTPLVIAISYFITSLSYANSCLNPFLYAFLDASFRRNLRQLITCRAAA
The depositor's hits bear a star; nt = no result given; ! = not active in a repeat. Only some compounds are listed: those with a hit (about 4.6% of all), similar ones and a draw of the others.

SMILES | TAAR1 antagonist | OX1R antag-1 | TAAR1 agonist | CHO parental Ca | OX1R antag-2 | GPR7 antagonist
CCCCCCCCN1C(=O)[C@@H](CC(=O)N2CCCC2)C[C@@]2(C(=O)OC)C1=C[C@H](C1CCCC1)O[C@@H]2C | -36 | nt | -2 | nt | nt | nt
Clc1cccc(CNc2ccn3nc(-c4cccc(OCc5ccccc5)c4)cc3n2)c1 | -19 | nt | 5 | nt | nt | nt
CC1=C(C)/C(=N/OC(=O)c2cccc([N+](=O)[O-])c2)C=CC1=O | nt | 74* | nt | 1 | 17 | -3
CC(C)(C)NC(=O)C1(C)CCC(=O)N1CCCn1ccnc1 (stereo unspecified) | -15 | nt | 4 | nt | nt | nt
N#Cc1cccc(-c2csc(C(O)(c3ccccc3)C(F)(F)F)n2)c1 (stereo unspecified) | 5 | nt | 0 | nt | nt | nt
CN(C)c1cccc(CNC(=O)c2ccc3sc([C@@H]4O[C@H](CO)[C@H](O)[C@H](O)[C@H]4O)nc3c2)c1 | -6 | nt | 2 | nt | nt | nt
COn1c2c(c3c4no[n+]([O-])c4ccc31)CCCC2 | -9 | 31 | -2 | -11 | -20 | 8
CCNC(=O)NC(=O)C(C)N1C(=O)NC(c2ccccc2)(c2ccccc2)C1=O (stereo unspecified) | 4 | 3 | 3 | -26 | -21 | -17
O=[N+]([O-])c1cccc(-c2nnc(-c3ccccc3)o2)c1 | 5 | 24 | -1 | -4 | -7 | 3
COc1ccccc1NC(=O)OC[C@@H]1CSCCS(=O)(=O)N1 | 17 | nt | 1 | nt | nt | nt
O=C(NNc1ccccc1[N+](=O)[O-])Nc1ccc(F)cc1 | 15 | 19 | 42* | -15 | -4 | -2
Cc1ccc(F)cc1N=Cc1c(O)c2ccccc2oc1=O | nt | 58* | nt | -4 | -20 | -12
Cc1ccc(-c2csc(NC(=O)C3=NN(c4ccccc4)C(=O)CC3)n2)cc1 | 52* | 25 | 12 | 20 | -5 | 2
COc1ccccc1/C=C/C(=O)OCC(=O)c1c[nH]c2ccccc12 | 19 | 42* | 1 | -10 | 18 | nt
N/C(=N\O)c1ccc([N+](=O)[O-])s1 | 1 | 47* | 5 | -2 | -8 | -6
O=C1c2ccccc2C(c2nnnn2-c2ccc3c(c2)OCCO3)N1Cc1ccc2c(c1)OCO2 (stereo unspecified) | -5 | nt | 2 | nt | nt | nt
CNc1ccccc1C(=O)OCC(=O)N1CCc2ccccc2C1 | 2 | nt | 1 | nt | nt | nt
CCN(c1cccc(C(F)(F)F)c1)S(=O)(=O)c1ccc2c(c1)CCN2C(=O)C1CC1 | 61* | 23 | 6 | 65* | 17 | -16
CN(c1cccnc1)c1ccc(NC(=O)Cc2c[nH]c3ccccc23)cc1Br | -12 | nt | 4 | nt | nt | nt
COC(=O)c1c(C)[nH]c(C)c1C(=O)c1ccccc1Cc1ccccc1 | 0 | 47* | 13 | -12 | -10 | nt
CCCCn1c(=O)[nH]c(=O)c2c1ncn2Cc1ccco1 | nt | 19 | nt | -9 | -16 | -14
CCCSc1nnc(NC(=O)Nc2ccccc2)s1 | 8 | 23 | 40* | -15 | -10 | -5
CCCNC(=O)c1cc(C2CCCCN2C(=O)c2ccccc2)on1 (stereo unspecified) | -10 | nt | 0 | nt | nt | nt
COc1ccc(-c2cn(Cc3ccc([N+](=O)[O-])cc3)nn2)cc1 | 13 | 28 | 11 | -6 | -16 | 19
N#Cc1ccsc1NC(=O)C1CCCN1S(=O)(=O)c1cccs1 (stereo unspecified) | -24 | 53* | 1 | -13 | 12 | nt
SMILES | TAAR1 antagonist | OX1R antag-1 | TAAR1 agonist | CHO parental Ca | OX1R antag-2 | GPR7 antagonist
O=C(O)c1cccc(-n2sc3ccccc3c2=O)c1 | -10 | -7 | 15 | -6 | -14 | nt
CCCN(CC(=O)Nc1cc(Cl)ccc1Cl)C(=O)/C=C/c1cc(OC)ccc1OC | 26 | 43* | 12 | -19 | 32 | nt
CCC(C(=O)NCCC(C)C)n1ccc2cc(S(=O)(=O)N3CCCCC3)ccc21 (stereo unspecified) | nt | 12 | nt | 53* | 44 | 13
Cc1cccn2c(=O)c3cc(C(=O)NCCN4CCOCC4)c(=N)n(Cc4ccc(F)cc4)c3nc12 | -10 | 40* | -1 | -17 | -16 | -9
O=C(CSc1n[nH]c(-c2ccncc2)n1)Nc1ccc(Cl)cc1 | 15 | 10 | 26 | -11 | -20 | 1
COc1ccc2[nH]c(=O)c(CN(Cc3cccs3)S(=O)(=O)c3c(C)ccc4nsnc34)cc2c1 | 55* | 17 | 30 | -16 | -18 | -7
COc1ccccc1C(=O)NCCC(=O)N1CCN(C(C)=O)CC1 | -2 | 12 | 1 | -6 | -7 | nt
COc1ccc(NC(=O)CSc2nnc(-c3cccc(O)c3)o2)cc1 | -12 | 9 | 40* | 15 | -11 | 7
CCOc1ccc(-n2c(=S)sc3c(=O)[nH]c(SCC(=O)C(C)(C)C)nc32)cc1 | 4 | 48* | 14 | -8 | 1 | -7
c1ccc(-c2csc(Nc3cccnc3)n2)nc1 | 19 | -1 | 8 | 0 | 9 | -5
O=C1NC(=O)C(Cc2cccc(Oc3ccccc3)c2)S1 (stereo unspecified) | -22 | 44* | 0 | -5 | -14 | 5
Cc1cc([N+](=O)[O-])ccc1NC(=O)Nc1ccccc1F | 13 | 5 | 7 | -5 | -8 | -11
O=C(Nc1ccccc1N1CCOCC1)c1ccc([N+](=O)[O-])s1 | 8 | 31* | 3 | -19 | -32 | nt
CCN1C(=O)C(CC(=O)Nc2ccc(OC)cc2)N(CCc2ccc(OC)cc2)C1=S (stereo unspecified) | 51* | 0 | 28 | -24 | 11 | 2
C[C@@H]1CN([C@@H](C)CO)C(=O)CCCn2nncc2CO[C@H]1CN(C)Cc1ccc2c(c1)OCCO2 | -13 | nt | 0 | nt | nt | nt
C[C@]12Cc3ccccc3C1CC1=N[C@@H](C3CCCCC3)O[C@@]13C[C@@H]2C(=O)N3C1CCN(Cc2ccccc2)CC1 (stereo partly specified) | -42 | nt | -2 | nt | nt | nt
COc1ccc(Cn2c(SCc3ccc(C)cc3)nc3cc(OC)c(OC)cc3c2=N)cc1Cl | 1 | 10 | 41* | -8 | -7 | -8
NC(=NCc1ccccc1)NN=Cc1ccnc2ccccc12 | 7 | nt | 36 | nt | nt | nt
